{"source": "paper PMC6220894", "about": "(Food and chemical toxicology : an international journal …, 2018)", "key": {"[1]": {"tested_on": "cryopreserved human hepatocytes", "assay": "Cytotoxicity", "format": "cell-based", "details": "72 hours", "in_short": "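Cryopreserved hepatocytes from three donors (1 male, 2 female, Caucasian, 43–59 y) were thawed, plated at 0.15 million cells/well on collagen-coated plates at 37°C in 5% CO2, medium-changed after 2–4 h attachment, and recovered overnight. Cells were exposed to 0.3, 3 or 30 µM test compound or 0.1% DMSO vehicle for 72 h, with medium renewed daily. MTS conversion to formazan was then read, in triplicate.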"}, "[2]": {"assay": "In vitro metabolism in cryopreserved hepatocytes", "format": "in vitro ADME", "details": "rat hepatocytes; 25 µM; 4 hours"}, "[3]": {"details": "mice; long-term (10 month) administration; ref Davies et al., 2011; cited from earlier work"}, "[4]": {"tested_on": "Salmonella typhimurium TA 102", "assay": "Ames bacterial reverse mutation assay, pre-incubation method", "format": "cell-based"}, "[5]": {"tested_on": "Salmonella typhimurium TA 1535", "format": "cell-based", "details": "pre-incubation"}, "in vitro": {"assay": "in vitro", "details": "both, human, plasma (pooled), pH 7.4"}, "C. elegans": {"tested_on": "C. elegans", "details": "ref Nguyen et al., 2016; cited from earlier work"}, "[6]": {"tested_on": "Salmonella typhimurium TA 1537", "assay": "Ames bacterial reverse mutation assay, plate incorporation method", "format": "cell-based"}, "CYP3A4": {"tested_on": "CYP3A4", "assay": "CYP mRNA induction in human hepatocytes", "format": "in vitro ADME", "details": "0.3, 3, 30 µM; 72 hours; 3 donors"}, "memory deficits": {"tested_on": "memory deficits", "details": "mouse model of Alzheimer's disease; ref Davies et al., 2011; cited from earlier work"}, "CYP1A2 or CYP3A4": {"tested_on": "CYP1A2 or CYP3A4", "assay": "CYP mRNA induction in human hepatocytes, isoform not given", "format": "in vitro ADME", "details": "0.3 µM; one donor; isoform not stated"}, "[7]": {"tested_on": "Salmonella typhimurium TA 100", "format": "cell-based", "details": "pre-incubation"}, "[8]": {"details": "ref Davies et al., 2002; Zagol-Ikapitte et al., 2010a; cited from earlier work"}, "[9]": {"details": "−S9, 0.05 mg/plate as printed (third dose row)"}}, "note": "Like-named read-outs stand apart in the source and are kept apart here.", "data": [{"smiles": "CC(=O)O.NCc1ccccc1O", "note": "[2-HOBA, 2-Hydroxybenzylamine acetate]", "values": [{"measurement": "% formazan absorbance relative to vehicle", "setting": "[1]; all concentrations (0.3, 3, 30 µM), any donor", "result": "≥ 94", "unit": "%"}, {"measurement": "Formazan absorbance", "setting": "[1]; donor 1, 0.3 µM", "result": 0.82}, {"measurement": "Formazan absorbance (% of vehicle)", "setting": "[1]; donor 1, 0.3 µM", "result": "117 % of vehicle"}, {"measurement": "Formazan absorbance", "setting": "[1]; donor 1, 3 µM", "result": 0.81}, {"measurement": "Formazan absorbance (% of vehicle)", "setting": "[1]; donor 1, 3 µM", "result": "115 % of vehicle"}, {"measurement": "Formazan absorbance", "setting": "[1]; donor 1, 30 µM", "result": 0.75}, {"measurement": "Formazan absorbance (% of vehicle)", "setting": "[1]; donor 1, 30 µM", "result": "107 % of vehicle"}, {"measurement": "Formazan absorbance", "setting": "[1]; donor 2, 0.3 µM", "result": 0.37}, {"measurement": "Formazan absorbance (% of vehicle)", "setting": "[1]; donor 2, 0.3 µM", "result": "94 % of vehicle"}, {"measurement": "Formazan absorbance", "setting": "[1]; donor 2, 3 µM", "result": 0.38}, {"measurement": "Formazan absorbance (% of vehicle)", "setting": "[1]; donor 2, 3 µM", "result": "96 % of vehicle"}, {"measurement": "Formazan absorbance", "setting": "[1]; donor 2, 30 µM", "result": 0.39}, {"measurement": "Formazan absorbance (% of vehicle)", "setting": "[1]; donor 2, 30 µM", "result": "100 % of vehicle"}, {"measurement": "Formazan absorbance", "setting": "[1]; donor 3, 0.3 µM", "result": 0.64}, {"measurement": "Formazan absorbance (% of vehicle)", "setting": "[1]; donor 3, 0.3 µM", "result": "99 % of vehicle"}, {"measurement": "Formazan absorbance", "setting": "[1]; donor 3, 3 µM", "result": 0.66}, {"measurement": "Formazan absorbance (% of vehicle)", "setting": "[1]; donor 3, 3 µM", "result": "102 % of vehicle"}, {"measurement": "Formazan absorbance", "setting": "[1]; donor 3, 30 µM", "result": 0.67}, {"measurement": "Formazan absorbance (% of vehicle)", "setting": "[1]; donor 3, 30 µM", "result": "104 % of vehicle"}, {"measurement": "Formazan absorbance", "setting": "[1]; mean of 3 donors, 0.3 µM", "result": 0.61}, {"measurement": "Formazan absorbance (% of vehicle)", "setting": "[1]; mean of 3 donors, 0.3 µM", "result": "103 % of vehicle"}, {"measurement": "Formazan absorbance", "setting": "[1]; mean of 3 donors, 3 µM", "result": 0.62}, {"measurement": "Formazan absorbance (% of vehicle)", "setting": "[1]; mean of 3 donors, 3 µM", "result": "104 % of vehicle"}, {"measurement": "Formazan absorbance", "setting": "[1]; mean of 3 donors, 30 µM", "result": 0.61}, {"measurement": "Formazan absorbance (% of vehicle)", "setting": "[1]; mean of 3 donors, 30 µM", "result": "103 % of vehicle"}, {"measurement": "principle metabolites observed", "setting": "[2]", "result": "salicylic acid (M1) and the glycoside conjugate metabolite of 2-HOBA"}, {"measurement": "body weight or survival", "setting": "[3]", "result": "did not affect body weight or survival"}, {"measurement": "Mean plate counts (revertant colonies)", "setting": "[4]; +S9, 0.05 mg/plate", "result": "280.0±6.0"}, {"measurement": "Mean plate counts (revertant colonies)", "setting": "[4]; +S9, 0.15 mg/plate", "result": "271.3±11.0"}, {"measurement": "Mean plate counts (revertant colonies)", "setting": "[4]; +S9, 0.5 mg/plate", "result": "256.0±7.2"}, {"measurement": "Mean plate counts (revertant colonies)", "setting": "[4]; +S9, 1.5 mg/plate", "result": "283.3±16.2"}, {"measurement": "Mean plate counts (revertant colonies)", "setting": "[4]; +S9, 5 mg/plate", "result": "256.7±8.1"}, {"measurement": "Change in revertant colony counts vs negative control (mutagenicity)", "setting": "[4]; +S9 and −S9, all dose levels", "result": "No changes in revertant colony counts were observed"}, {"measurement": "Mean plate counts (revertant colonies)", "setting": "[4]; −S9, 0.05 mg/plate", "result": "241.3±12.1"}, {"measurement": "Mean plate counts (revertant colonies)", "setting": "[4]; [9]", "result": "236.0±15.6"}, {"measurement": "Mean plate counts (revertant colonies)", "setting": "[4]; −S9, 0.15 mg/plate", "result": "232.7±3.1"}, {"measurement": "Mean plate counts (revertant colonies)", "setting": "[4]; −S9, 1.5 mg/plate", "result": "250.0±12.5"}, {"measurement": "Mean plate counts (revertant colonies)", "setting": "[4]; −S9, 5 mg/plate", "result": "250.7±14.0"}, {"measurement": "Mean plate counts (revertant colonies)", "setting": "[5]; +S9, 0.05 mg/plate", "result": "12.0±2.0"}, {"measurement": "Mean plate counts (revertant colonies)", "setting": "[5]; +S9, 0.15 mg/plate", "result": "12.0±1.0"}, {"measurement": "Mean plate counts (revertant colonies)", "setting": "[5]; +S9, 0.5 mg/plate", "result": "14.3±2.1"}, {"measurement": "Mean plate counts (revertant colonies)", "setting": "[5]; +S9, 1.5 mg/plate", "result": "12.3±0.6"}, {"measurement": "Mean plate counts (revertant colonies)", "setting": "[5]; +S9, 5 mg/plate", "result": "11.7±2.1"}, {"measurement": "Change in revertant colony counts vs negative control (mutagenicity)", "setting": "[5]; +S9 and −S9, all dose levels", "result": "No changes in revertant colony counts were observed"}, {"measurement": "Mean plate counts (revertant colonies)", "setting": "[5]; −S9, 0.05 mg/plate", "result": "12.7±1.5"}, {"measurement": "Mean plate counts (revertant colonies)", "setting": "[5]; [9]", "result": "12.0±1.0"}, {"measurement": "Mean plate counts (revertant colonies)", "setting": "[5]; −S9, 0.15 mg/plate", "result": "11.7±1.5"}, {"measurement": "Mean plate counts (revertant colonies)", "setting": "[5]; −S9, 1.5 mg/plate", "result": "11.3±1.5"}, {"measurement": "Mean plate counts (revertant colonies)", "setting": "[5]; −S9, 5 mg/plate", "result": "12.0±1.7"}, {"measurement": "fraction unbound at 4 h, 1 µM", "setting": "in vitro", "result": "0.921 ± 0.024"}, {"measurement": "fraction unbound at 4 h, 10 µM", "setting": "in vitro", "result": 0.86}, {"measurement": "lifespan", "setting": "C. elegans", "result": "increased lifespan"}, {"measurement": "Mean plate counts (revertant colonies)", "setting": "[6]; +S9, 0.05 mg/plate", "result": "6.3±0.6"}, {"measurement": "Mean plate counts (revertant colonies)", "setting": "[6]; +S9, 0.05 mg/plate as printed (third dose row)", "result": "6.3±0.6"}, {"measurement": "Mean plate counts (revertant colonies)", "setting": "[6]; +S9, 0.15 mg/plate", "result": "6.3±1.5"}, {"measurement": "Mean plate counts (revertant colonies)", "setting": "[6]; +S9, 1.5 mg/plate", "result": "6.0±1.0"}, {"measurement": "Mean plate counts (revertant colonies)", "setting": "[6]; +S9, 5 mg/plate", "result": "6.3±1.5"}, {"measurement": "Change in revertant colony counts vs negative control (mutagenicity)", "setting": "[6]; +S9 and −S9, all dose levels", "result": "No changes in revertant colony counts were observed"}, {"measurement": "Mean plate counts (revertant colonies)", "setting": "[6]; −S9, 0.05 mg/plate", "result": "5.0±1.0"}, {"measurement": "Mean plate counts (revertant colonies)", "setting": "[6]; [9]", "result": "5.3±0.6"}, {"measurement": "Mean plate counts (revertant colonies)", "setting": "[6]; −S9, 0.15 mg/plate", "result": "5.0±0.0"}, {"measurement": "Mean plate counts (revertant colonies)", "setting": "[6]; −S9, 1.5 mg/plate", "result": "5.7±1.2"}, {"measurement": "Mean plate counts (revertant colonies)", "setting": "[6]; −S9, 5 mg/plate", "result": "6.0±1.0"}, {"measurement": "CYP3A4 mRNA induction (concentration-dependent >2-fold increase)", "setting": "CYP3A4", "result": "no evidence of mRNA induction"}, {"measurement": "memory deficits", "setting": "memory deficits", "result": "protection from memory deficits"}, {"measurement": "percent induction relative to positive control induction level", "setting": "CYP1A2 or CYP3A4", "result": "less than 5 % of positive control"}, {"measurement": "Mean plate counts (revertant colonies)", "setting": "[7]; +S9, 0.05 mg/plate", "result": "114.7±12.9"}, {"measurement": "Mean plate counts (revertant colonies)", "setting": "[7]; +S9, 0.15 mg/plate", "result": "120.7±7.6"}, {"measurement": "Mean plate counts (revertant colonies)", "setting": "[7]; +S9, 0.5 mg/plate", "result": "119.3±7.6"}, {"measurement": "Mean plate counts (revertant colonies)", "setting": "[7]; +S9, 1.5 mg/plate", "result": "112.0±7.2"}, {"measurement": "Mean plate counts (revertant colonies)", "setting": "[7]; +S9, 5 mg/plate", "result": "114.0±12.5"}, {"measurement": "Change in revertant colony counts vs negative control (mutagenicity)", "setting": "[7]; +S9 and −S9, all dose levels", "result": "No changes in revertant colony counts were observed"}, {"measurement": "Mean plate counts (revertant colonies)", "setting": "[7]; −S9, 0.05 mg/plate", "result": "98.7±2.3"}, {"measurement": "Mean plate counts (revertant colonies)", "setting": "[7]; [9]", "result": "103.7±1.5"}, {"measurement": "Mean plate counts (revertant colonies)", "setting": "[7]; −S9, 0.15 mg/plate", "result": "96.7±6.1"}, {"measurement": "Mean plate counts (revertant colonies)", "setting": "[7]; −S9, 1.5 mg/plate", "result": "94.7±4.2"}, {"measurement": "Mean plate counts (revertant colonies)", "setting": "[7]; −S9, 5 mg/plate", "result": "105.3±6.1"}, {"measurement": "γKA scavenging rate relative to the rate of formation of γKA protein adducts", "setting": "[8]", "result": 980, "unit": "fold"}]}]}
